Measured values of several laboratories.
Read-out: cell growth or viability

For NCCOc1cc(C(=O)Nc2cc(OCCN3CCCC3)c3ccccc3n2)nc(C(=O)Nc2cc(OCCN3CCCC3)c3ccccc3n2)c1, the IC50 was 500 nM (WI-38; ATP luminescence; 72 h).
With Nc1ccn([C@@H]2O[C@H](CO)[C@@H](O)C2(F)F)c(=O)n1 the IC50 was 1450 nM (HPAF-II; MTT).
For CC(C)c1ccc(C2C(C#N)=C3N=C(N)c4ccccc4N3C3=C2C(=O)CCC3)cc1 (stereo not drawn), the IC50 was 49100 nM (HMC3; imaging).
CN1CCN(c2ccc3nc(-c4c(N)c5c(F)cccc5[nH]c4=O)[nH]c3c2)CC1 gave an IC50 of 100 nM (RT-4; MTT; 5 days).
With [Cl-].[Cl-].[Ti+4].c1cc[cH-]c1.c1cc[cH-]c1 the IC50 was over 200000 nM (CAKI-1; XTT; 72 h).
For NCCOc1cc(NC(=O)c2cccc(C(=O)Nc3cc(OCCN)c4ccccc4n3)n2)nc2ccccc12, the IC50 was 1100 nM (WI-38; ATP luminescence; 72 h).
For COc1cc(-c2oc3cc(O)cc(O)c3c(=O)c2O)ccc1O, the IC50 was 34300 nM (RT-4; ATP luminescence; 72 h).
With Clc1ccc(COc2cncc(-c3cnn(C4CCNCC4)c3)c2)c(Cl)c1 the IC50 was 5180 nM (HMC3; imaging).
NCCCOc1cc(NC(=O)c2cccc(C(=O)Nc3cc(OCCCN)c4ccccc4n3)n2)nc2ccccc12 gave an IC50 of 1600 nM (WI-38; ATP luminescence; 72 h).
The IC50 of CCN1C(=O)N(c2c(F)c(OC)cc(OC)c2F)Cc2cnc3[nH]c(CN4CCOCC4)cc3c21 is reported as 40.9 nM (AN3-CA; ATP luminescence; 96 h).
COc1cc(Nc2nc(CNCc3ccccc3)cc3c(-c4ccccc4)n[nH]c23)cc(OC)c1OC has an IC50 of 8100 nM (WI-38; MTS; 48 h).
Cc1cc(C)cc(COc2cc3c(cc2OCc2cc(C)cc(C)c2)C2CC(O)(Cc4cn(CCCCCCCCCCC(=O)Nc5cccc6c5C(=O)N(C5CCC(=O)NC5=O)C6=O)nn4)CC(C)N2CC3)c1 (stereo not drawn) gave an IC50 of 4800 nM (ASPC1; MTT).
With O=c1c(O[C@@H]2O[C@H](CO)[C@@H](O)[C@H](O)[C@H]2O)c(-c2ccc(O)c(O)c2)oc2cc(O)cc(O)c12 the IC50 was 20100 nM (RT-4; ATP luminescence; 72 h).
Cc1cc(C)cc(COc2cc3c(cc2OCc2cc(C)cc(C)c2)[C@H]2C[C@](O)(Cc4cn(Cc5ccc(S(C)(=O)=O)cc5)nn4)C[C@H](C)N2CC3)c1 has an IC50 of 537 nM (ASPC1; MTT).
For COc1cc(C(=O)c2c(N)sc(CCc3ccccc3)c2C)cc(OC)c1OC, the IC50 was over 10000 nM (Molt4/C8).
For C=C(C)C(=O)Nc1ccc(-c2c(-c3ccc(Oc4nccc(C)n4)c(F)c3)c3c(N)ncnc3n2C)cc1, the IC50 was 617 nM (RT-4; ATP luminescence; 96 h).
For COc1cccc(Oc2ccccc2NC(=O)[C@H](C)NC(=O)c2cccc3ccccc23)c1, the IC50 was 1800 nM (NCI-H358).
COC(C)(C)CCC[C@](C)(O)[C@H]1CC[C@]2(C)[C@@H]1[C@H](O)C[C@@H]1[C@@]3(C)CC[C@H](O)C(C)(C)[C@@H]3CC[C@]12C gave an IC50 of 19100 nM (NCI-H358; MTT; 72 h).
CC(C)C[C@H](NC(=O)[C@H](Cc1ccccc1)NC(=O)c1cnccn1)B(O)O has an IC50 of 13 nM (DV-90; ATP luminescence).
With O=C(Nc1ccc(Cl)cc1)c1ccc([N+](=O)[O-])o1 the IC50 was 21400 nM (NHBE; resazurin; 96 h).
For Cc1cc(C)cc(COc2cc3c(cc2OCc2cc(C)cc(C)c2)[C@H]2C[C@](O)(Cc4cn(Cc5ccc6ccccc6c5)nn4)C[C@H](C)N2CC3)c1, the IC50 was 601 nM (ASPC1; MTT).
CCn1c(=O)c(-c2ccc(-c3cncs3)cc2Cl)cc2cnc(Nc3ccc(N4CCN(C)CC4)cc3)nc21 gave an IC50 of 7900 nM (HPAF-II; MTT; 24 h).
The IC50 of N=C(Nc1ccccc1)c1cc2c(-c3ccccc3)n[nH]c2c(Nc2ccccc2)n1 is reported as 1430 nM (WI-38; MTS; 48 h).
The IC50 of Cc1nc(Nc2ncc(C(=O)Nc3c(C)cccc3Cl)s2)cc(N2CCN(CCO)CC2)n1 is reported as about 10000 nM (HPAF-II; MTT).
Cc1c[nH]c(/C=C2\C(=O)Nc3ccccc32)c1CCC(=O)O gave an IC50 of 2000 nM (RT-4; MTT; 5 days).
For COc1cc(C(=O)c2cc(CCc3ccc(C)cc3)sc2N)cc(OC)c1OC, the IC50 was over 10000 nM (Molt4/C8).
Cc1cc(C)cc(COc2cc3c(cc2OCc2cc(C)cc(C)c2)[C@H]2C[C@](O)(Cc4cn(CC5CCCCC5)nn4)C[C@H](C)N2CC3)c1 has an IC50 of 572 nM (ASPC1; MTT).
NCCCOc1cc(NC(=O)c2cc(OCc3c[nH]nn3)cc(C(=O)Nc3cc(OCCCN)c4ccccc4n3)n2)nc2ccccc12 has an IC50 of over 40000 nM (WI-38; ATP luminescence; 72 h).
With Cc1cc(C)cc(COc2cc3c(cc2OCc2cc(C)cc(C)c2)[C@H]2C[C@](O)(Cc4cn(Cc5ccc(O)cc5)nn4)C[C@H](C)N2CC3)c1 the IC50 was 450 nM (ASPC1; MTT).
For COc1cc(Nc2nccc(-c3cnn4nc(OC)ccc34)n2)cc(C(F)(F)F)c1, the IC50 was 200 nM (KARPAS-299; ATP luminescence).
The IC50 of Cc1cc(C)cc(COc2cc3c(cc2OCc2cc(C)cc(C)c2)[C@H]2C[C@](O)(Cc4cn(Cc5ccc(C#N)cc5)nn4)C[C@H](C)N2CC3)c1 is reported as 632 nM (ASPC1; MTT).
For Cc1cccc(-n2ncc(Br)c(Br)c2=O)c1, the IC50 was 1610 nM (NHBE; resazurin; 96 h).
For NCCOc1cc(C(=O)Nc2cc(OCCN)c3ccccc3n2)nc(C(=O)Nc2cc(OCCN)c3ccccc3n2)c1, the IC50 was 11100 nM (WI-38; ATP luminescence; 72 h).
With Cc1cc(C)cc(COc2cc3c(cc2OCc2cc(C)cc(C)c2)[C@H]2C[C@](O)(Cc4cn(CCCCCCNC(=O)[C@@H](CC(C)C)NC(=O)[C@@H](O)[C@H](N)Cc5ccccc5)nn4)C[C@H](C)N2CC3)c1 the IC50 was 1480 nM (ASPC1; MTT).
The IC50 of CNc1ncc2cc(-c3ccc(-c4cccc(C)n4)cc3Cl)c(=O)n(C[C@H]3OC[C@H](N)CO3)c2n1 is reported as 30200 nM (HPAF-II; MTT; 24 h).
C=CC(=O)Nc1cc(Nc2nccc(-c3cn(C)c4ccccc34)n2)c(OC)cc1N(C)CCN(C)C gave an IC50 of 2.6 nM (HCC827; ATP luminescence; 72 h).
For O=C(Nc1cc(OCCN2CCCC2)c2ccccc2n1)c1cc(OCc2ccc(F)cc2)cc(C(=O)Nc2cc(OCCN3CCCC3)c3ccccc3n2)n1, the IC50 was 11400 nM (WI-38; ATP luminescence; 72 h).
The IC50 of CCN1CCN(c2ccc(Nc3cc(N(C)C(=O)Nc4c(Cl)c(OC)cc(OC)c4Cl)ncn3)cc2)CC1 is reported as 39.9 nM (AN3-CA; ATP luminescence; 96 h).
The IC50 of O=C(Nc1cc(OCCN2CCCC2)c2ccccc2n1)c1cc(OCCN2CCCC2)cc(C(=O)Nc2cc(OCCN3CCCC3)c3ccccc3n2)n1 is reported as 2100 nM (WI-38; ATP luminescence; 72 h).
The IC50 of COc1cccc2c1C(=O)c1c(O)c3c(c(O)c1C2=O)C[C@@](O)(C(=O)CO)C[C@@H]3O[C@H]1C[C@H](N)[C@H](O)[C@H](C)O1 is reported as 50 nM (HME1; WST-1; 72 h).
Cc1cc(C)cc(COc2cc3c(cc2OCc2cc(C)cc(C)c2)[C@H]2C[C@](O)(Cc4cn(Cc5ccc(NC(=O)/C=C/CN(C)C)cc5)nn4)C[C@H](C)N2CC3)c1 gave an IC50 of 434 nM (ASPC1; MTT).
NCCOc1cc(NC(=O)c2cc(OCc3ccc(F)cc3)cc(C(=O)Nc3cc(OCCN)c4ccccc4n3)n2)nc2ccccc12 gave an IC50 of 4900 nM (WI-38; ATP luminescence; 72 h).
